Measured values gathered from unrelated publications.
Target: RAC-alpha serine/threonine-protein kinase (AKT1, Homo sapiens, UniProt P31749)

SMILES | test | setting | measurement | value
Nc1ncc(-c2nc(N3CCOCC3)nc(N3CCOCC3)n2)c(C(F)F)n1 | binding, competition with immobilised ligand | 10 µM | remaining binding | 94%
C#Cc1n[nH]c2c(-c3cn(C(C)c4ccccn4)c(=O)[nH]c3=O)cc(F)cc12 (stereo not drawn) | enzyme activity, inhibitor | 1 µM | inhibition | 3.7%
COc1cc(Nc2ncc(F)c(Nc3ccc4c(n3)NC(=O)C(C)(C)O4)n2)cc(OC)c1OC | binding, competition with immobilised ligand | 10 µM | inhibition | 0%
O=c1[nH]c2ccccc2n1C1CCN(Cc2ccc(-c3[nH]c4cc5ncnc5cc4nc3-c3ccccc3)cc2)CC1 | cell-free assay | 0.5 µM | remaining signal | 114%
Cn1cc(-c2cccc(N3CCc4c(sc5c4CC(C)(C)C5)C3=O)c2CO)cc(Nc2ccncn2)c1=O | enzyme activity, inhibitor | 1 µM | inhibition | 4%
Cc1nn(C)cc1-c1nc2c(N3CCN(Cc4ccc(Cl)cc4)CC3)c(Cl)cnc2[nH]1 | binding, competition with immobilised ligand | 1 µM | remaining binding | 100%
CC(C)(C)c1cc(C=C(C#N)C#N)cc(Br)c1O | enzyme activity, inhibitor | 0.5 µM | remaining activity | 108%
C#Cc1n[nH]c2c(-c3cn([C@@H](C)c4ccccc4)c(=O)[nH]c3=O)cc(F)cc12 | enzyme activity, inhibitor | 0.1 µM | inhibition | 1.4%
O=C(NCc1ncc(C(F)(F)F)cc1Cl)c1ccc2c(c1)C1(CCS(=O)(=O)CC1)[C@H](C1CC1)N2S(=O)(=O)c1ccc(F)cc1 | cell-free assay, competition with immobilised ligand | 1 µM | remaining binding | 96%
COc1ncccc1-c1cnn2ccc(N3CCN(C(=O)OC(C)C)CC3)nc12 | binding, competition with immobilised ligand | 1 µM | remaining binding | 100%
Cn1cncc1[C@](O)(COc1ccc(C#N)cc1-c1ccc(OC(F)(F)F)cc1)c1ccc(C#N)cc1 | cell-free assay, competition with immobilised ligand | 1 µM | remaining binding | 84%
Cn1cc(-c2cc(F)cc(N3CCn4c(cc5c4CCCC5)C3=O)c2CO)cc(Nc2ccc(N3CCN(C4COC4)CC3)cn2)c1=O | enzyme activity, inhibitor | 0.1 µM | inhibition | 5%
